Results on 26 compounds are retold here after ChEMBL document CHEMBL1121923, “N2- and C-7 substituted actinomycin D analogues: synthesis, DNA-binding affinity, and biochemical and biological properties. Structure-activity relationship” (J Med Chem, 1981).

For this data set, the species on record is Bos taurus. The experiment in a line: Thermal denaturation (deltaTm) of compound against calf thymus DNA was measured. Format: ADME. To be noted: cattle, in vitro. In short, it runs like this:
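Calf thymus DNA (MW 100 000–500 000) in 0.01 M phosphate, 5 × 10^-3 M EDTA, pH 7.0; drug 7 × 10^-4 M, DNA nucleotide 7 × 10^-3 M; 259 nm absorbance read at 0.25–1.0 °C steps; Tm taken at 50% hyperchromicity; ΔTm = complex Tm minus DNA Tm.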
For the compound `CCCOc1cc(C(=O)N[C@@H]2C(=O)N[C@H](C(C)C)C(=O)N3CCC[C@H]3C(=O)N(C)CC(=O)N(C)[C@@H](C(C)C)C(=O)O[C@@H]2C)c2nc3c(C(=O)N[C@@H]4C(=O)N[C@H](C(C)C)C(=O)N5CCC[C@H]5C(=O)N(C)CC(=O)N(C)[C@@H](C(C)C)C(=O)O[C@@H]4C)c(N)c(=O)c(C)c-3oc2c1C`, the “Delta Tm” value came out at 3.5.

For the compound `COc1cc(C(=O)N[C@@H]2C(=O)N[C@H](C(C)C)C(=O)N3CCC[C@H]3C(=O)N(C)CC(=O)N(C)[C@@H](C(C)C)C(=O)O[C@@H]2C)c2nc3c(C(=O)N[C@@H]4C(=O)N[C@H](C(C)C)C(=O)N5CCC[C@H]5C(=O)N(C)CC(=O)N(C)[C@@H](C(C)C)C(=O)O[C@@H]4C)c(N)c(=O)c(C)c-3oc2c1C`, the “Delta Tm” value amounted to 5.5.

For `Cc1c2oc3c(C)ccc(C(=O)N[C@@H]4C(=O)N[C@H](C(C)C)C(=O)N5CCC[C@H]5C(=O)N(C)CC(=O)N(C)[C@@H](C(C)C)C(=O)O[C@@H]4C)c3nc-2c(C(=O)N[C@@H]2C(=O)N[C@H](C(C)C)C(=O)N3CCC[C@H]3C(=O)N(C)CC(=O)N(C)[C@@H](C(C)C)C(=O)O[C@@H]2C)c(NCCCCN)c1=O`, the “Delta Tm” value is recorded as 1.8.

For `Cc1c2oc3c(C)ccc(C(=O)N[C@@H]4C(=O)N[C@H](C(C)C)C(=O)N5CCC[C@H]5C(=O)N(C)CC(=O)N(C)[C@@H](C(C)C)C(=O)O[C@@H]4C)c3nc-2c(C(=O)N[C@@H]2C(=O)N[C@H](C(C)C)C(=O)N3CCC[C@H]3C(=O)N(C)CC(=O)N(C)[C@@H](C(C)C)C(=O)O[C@@H]2C)c(NCCCCCN)c1=O`, the “Delta Tm” value amounted to 1.1.

As for `Cc1c2oc3c(C)c(O)c(N)c(C(=O)N[C@@H]4C(=O)N[C@H](C(C)C)C(=O)N5CCC[C@H]5C(=O)N(C)CC(=O)N(C)[C@@H](C(C)C)C(=O)O[C@@H]4C)c3nc-2c(C(=O)N[C@@H]2C(=O)N[C@H](C(C)C)C(=O)N3CCC[C@H]3C(=O)N(C)CC(=O)N(C)[C@@H](C(C)C)C(=O)O[C@@H]2C)cc1=O`, the “Delta Tm” value came to 6.7.

Turning to `Cc1c2oc3c(C)c(O)c(N)c(C(=O)N[C@@H]4C(=O)N[C@H](C(C)C)C(=O)N5CCC[C@H]5C(=O)N(C)CC(=O)N(C)[C@@H](C(C)C)C(=O)O[C@@H]4C)c3nc-2c(C(=O)N[C@@H]2C(=O)N[C@H](C(C)C)C(=O)N3CCC[C@H]3C(=O)N(C)CC(=O)N(C)[C@@H](C(C)C)C(=O)O[C@@H]2C)c/c1=N/Cc1ccco1`, the “Delta Tm” value was 5.8.

Take `CCOc1cc(C(=O)N[C@@H]2C(=O)N[C@H](C(C)C)C(=O)N3CCC[C@H]3C(=O)N(C)CC(=O)N(C)[C@@H](C(C)C)C(=O)O[C@@H]2C)c2nc3c(C(=O)N[C@@H]4C(=O)N[C@H](C(C)C)C(=O)N5CCC[C@H]5C(=O)N(C)CC(=O)N(C)[C@@H](C(C)C)C(=O)O[C@@H]4C)c(N)c(=O)c(C)c-3oc2c1C`: the “Delta Tm” value amounted to 5.9.

Consider `CCCCOc1cc(C(=O)N[C@@H]2C(=O)N[C@H](C(C)C)C(=O)N3CCC[C@H]3C(=O)N(C)CC(=O)N(C)[C@@H](C(C)C)C(=O)O[C@@H]2C)c2nc3c(C(=O)N[C@@H]4C(=O)N[C@H](C(C)C)C(=O)N5CCC[C@H]5C(=O)N(C)CC(=O)N(C)[C@@H](C(C)C)C(=O)O[C@@H]4C)c(N)c(=O)c(C)c-3oc2c1C`, for which the “Delta Tm” value is given as 2.7.

With `CCCCCCCCC/N=c1/cc(C(=O)N[C@@H]2C(=O)N[C@H](C(C)C)C(=O)N3CCC[C@H]3C(=O)N(C)CC(=O)N(C)[C@@H](C(C)C)C(=O)O[C@@H]2C)c2nc3c(C(=O)N[C@@H]4C(=O)N[C@H](C(C)C)C(=O)N5CCC[C@H]5C(=O)N(C)CC(=O)N(C)[C@@H](C(C)C)C(=O)O[C@@H]4C)c(N)c(O)c(C)c3oc-2c1C`, the “Delta Tm” value is 1.1.

With `CCCCCCCCCCCNc1c(C(=O)N[C@@H]2C(=O)N[C@H](C(C)C)C(=O)N3CCC[C@H]3C(=O)N(C)CC(=O)N(C)[C@@H](C(C)C)C(=O)O[C@@H]2C)c2nc3c(C(=O)N[C@@H]4C(=O)N[C@H](C(C)C)C(=O)N5CCC[C@H]5C(=O)N(C)CC(=O)N(C)[C@@H](C(C)C)C(=O)O[C@@H]4C)ccc(C)c3oc-2c(C)c1=O`, the “Delta Tm” value is 0.

Consider `Cc1c2oc3c(C)ccc(C(=O)N[C@@H]4C(=O)N[C@H](C(C)C)C(=O)N5CCC[C@H]5C(=O)N(C)CC(=O)N(C)[C@@H](C(C)C)C(=O)O[C@@H]4C)c3nc-2c(C(=O)N[C@@H]2C(=O)N[C@H](C(C)C)C(=O)N3CCC[C@H]3C(=O)N(C)CC(=O)N(C)[C@@H](C(C)C)C(=O)O[C@@H]2C)c(NCCCCCCCCCCN)c1=O`, for which the “Delta Tm” value was determined as 6.6.

Turning to `Cc1c2oc3c(C)c(O)c(N)c(C(=O)N[C@@H]4C(=O)N[C@H](C(C)C)C(=O)N5CCC[C@H]5C(=O)N(C)CC(=O)N(C)[C@@H](C(C)C)C(=O)O[C@@H]4C)c3nc-2c(C(=O)N[C@@H]2C(=O)N[C@H](C(C)C)C(=O)N3CCC[C@H]3C(=O)N(C)CC(=O)N(C)[C@@H](C(C)C)C(=O)O[C@@H]2C)cc1=N`, the “Delta Tm” value turned out to be 8.2.

With `CCCCCNc1c(C(=O)N[C@@H]2C(=O)N[C@H](C(C)C)C(=O)N3CCC[C@H]3C(=O)N(C)CC(=O)N(C)[C@@H](C(C)C)C(=O)O[C@@H]2C)c2nc3c(C(=O)N[C@@H]4C(=O)N[C@H](C(C)C)C(=O)N5CCC[C@H]5C(=O)N(C)CC(=O)N(C)[C@@H](C(C)C)C(=O)O[C@@H]4C)ccc(C)c3oc-2c(C)c1=O`, the “Delta Tm” value came to 0.

With `Cc1c2oc3c(C)c(OCc4ccc([N+](=O)[O-])cc4)cc(C(=O)N[C@@H]4C(=O)N[C@H](C(C)C)C(=O)N5CCC[C@H]5C(=O)N(C)CC(=O)N(C)[C@@H](C(C)C)C(=O)O[C@@H]4C)c3nc-2c(C(=O)N[C@@H]2C(=O)N[C@H](C(C)C)C(=O)N3CCC[C@H]3C(=O)N(C)CC(=O)N(C)[C@@H](C(C)C)C(=O)O[C@@H]2C)c(N)c1=O`, the “Delta Tm” value is 0.

As for `Cc1c2oc3c(C)ccc(C(=O)N[C@@H]4C(=O)N[C@H](C(C)C)C(=O)N5CCC[C@H]5C(=O)N(C)CC(=O)N(C)[C@@H](C(C)C)C(=O)O[C@@H]4C)c3nc-2c(C(=O)N[C@@H]2C(=O)N[C@H](C(C)C)C(=O)N3CCC[C@H]3C(=O)N(C)CC(=O)N(C)[C@@H](C(C)C)C(=O)O[C@@H]2C)c(NCCCN)c1=O`, the “Delta Tm” value came out at 6.2.

`Cc1c2oc3c(C)c(O)c(N)c(C(=O)N[C@@H]4C(=O)N[C@H](C(C)C)C(=O)N5CCC[C@H]5C(=O)N(C)CC(=O)N(C)[C@@H](C(C)C)C(=O)O[C@@H]4C)c3nc-2c(C(=O)N[C@@H]2C(=O)N[C@H](C(C)C)C(=O)N3CCC[C@H]3C(=O)N(C)CC(=O)N(C)[C@@H](C(C)C)C(=O)O[C@@H]2C)c/c1=N/Cc1ccc[nH]1`: the “Delta Tm” value worked out at 15.8.

Consider `CCCCCCCCCNc1c(C(=O)N[C@@H]2C(=O)N[C@H](C(C)C)C(=O)N3CCC[C@H]3C(=O)N(C)CC(=O)N(C)[C@@H](C(C)C)C(=O)O[C@@H]2C)c2nc3c(C(=O)N[C@@H]4C(=O)N[C@H](C(C)C)C(=O)N5CCC[C@H]5C(=O)N(C)CC(=O)N(C)[C@@H](C(C)C)C(=O)O[C@@H]4C)ccc(C)c3oc-2c(C)c1=O`, for which the “Delta Tm” value was 0.

Turning to `Cc1c2oc3c(C)c(O)c(N)c(C(=O)N[C@@H]4C(=O)N[C@H](C(C)C)C(=O)N5CCC[C@H]5C(=O)N(C)CC(=O)N(C)[C@@H](C(C)C)C(=O)O[C@@H]4C)c3nc-2c(C(=O)N[C@@H]2C(=O)N[C@H](C(C)C)C(=O)N3CCC[C@H]3C(=O)N(C)CC(=O)N(C)[C@@H](C(C)C)C(=O)O[C@@H]2C)c/c1=N/Cc1ccccc1`, the “Delta Tm” value amounted to 6.6.

Turning to `CCCCCCNc1c(C(=O)N[C@@H]2C(=O)N[C@H](C(C)C)C(=O)N3CCC[C@H]3C(=O)N(C)CC(=O)N(C)[C@@H](C(C)C)C(=O)O[C@@H]2C)c2nc3c(C(=O)N[C@@H]4C(=O)N[C@H](C(C)C)C(=O)N5CCC[C@H]5C(=O)N(C)CC(=O)N(C)[C@@H](C(C)C)C(=O)O[C@@H]4C)ccc(C)c3oc-2c(C)c1=O`, the “Delta Tm” value is listed as 0.

With `Cc1c2oc3c(C)c(OCc4ccc(Cl)c(Cl)c4)cc(C(=O)N[C@@H]4C(=O)N[C@H](C(C)C)C(=O)N5CCC[C@H]5C(=O)N(C)CC(=O)N(C)[C@@H](C(C)C)C(=O)O[C@@H]4C)c3nc-2c(C(=O)N[C@@H]2C(=O)N[C@H](C(C)C)C(=O)N3CCC[C@H]3C(=O)N(C)CC(=O)N(C)[C@@H](C(C)C)C(=O)O[C@@H]2C)c(N)c1=O`, the “Delta Tm” value came out at 0.

On to `CCCNc1c(C(=O)N[C@@H]2C(=O)N[C@H](C(C)C)C(=O)N3CCC[C@H]3C(=O)N(C)CC(=O)N(C)[C@@H](C(C)C)C(=O)O[C@@H]2C)c2nc3c(C(=O)N[C@@H]4C(=O)N[C@H](C(C)C)C(=O)N5CCC[C@H]5C(=O)N(C)CC(=O)N(C)[C@@H](C(C)C)C(=O)O[C@@H]4C)ccc(C)c3oc-2c(C)c1=O`, for which the “Delta Tm” value amounted to 1.5.

Turning to `CCCCCCOc1cc(C(=O)N[C@@H]2C(=O)N[C@H](C(C)C)C(=O)N3CCC[C@H]3C(=O)N(C)CC(=O)N(C)[C@@H](C(C)C)C(=O)O[C@@H]2C)c2nc3c(C(=O)N[C@@H]4C(=O)N[C@H](C(C)C)C(=O)N5CCC[C@H]5C(=O)N(C)CC(=O)N(C)[C@@H](C(C)C)C(=O)O[C@@H]4C)c(N)c(=O)c(C)c-3oc2c1C`, the “Delta Tm” value is 1.

For `CCCCNc1c(C(=O)N[C@@H]2C(=O)N[C@H](C(C)C)C(=O)N3CCC[C@H]3C(=O)N(C)CC(=O)N(C)[C@@H](C(C)C)C(=O)O[C@@H]2C)c2nc3c(C(=O)N[C@@H]4C(=O)N[C@H](C(C)C)C(=O)N5CCC[C@H]5C(=O)N(C)CC(=O)N(C)[C@@H](C(C)C)C(=O)O[C@@H]4C)ccc(C)c3oc-2c(C)c1=O`, the “Delta Tm” value was found to be 0.2.

With `Cc1c2oc3c(C)ccc(C(=O)N[C@@H]4C(=O)N[C@H](C(C)C)C(=O)N5CCC[C@H]5C(=O)N(C)CC(=O)N(C)[C@@H](C(C)C)C(=O)O[C@@H]4C)c3nc-2c(C(=O)N[C@@H]2C(=O)N[C@H](C(C)C)C(=O)N3CCC[C@H]3C(=O)N(C)CC(=O)N(C)[C@@H](C(C)C)C(=O)O[C@@H]2C)c(NCCCCCCCCN)c1=O`, the “Delta Tm” value amounted to 0.3.

`Cc1c2oc3c(C)c(O)c(N)c(C(=O)N[C@@H]4C(=O)N[C@H](C(C)C)C(=O)N5CCC[C@H]5C(=O)N(C)CC(=O)N(C)[C@@H](C(C)C)C(=O)O[C@@H]4C)c3nc-2c(C(=O)N[C@@H]2C(=O)N[C@H](C(C)C)C(=O)N3CCC[C@H]3C(=O)N(C)CC(=O)N(C)[C@@H](C(C)C)C(=O)O[C@@H]2C)c/c1=N/Cc1ccc(Cl)c(Cl)c1`: the “Delta Tm” value is 7.

In the case of `Cc1c2oc3c(C)c(O)c(N)c(C(=O)N[C@@H]4C(=O)N[C@H](C(C)C)C(=O)N5CCC[C@H]5C(=O)N(C)CC(=O)N(C)[C@@H](C(C)C)C(=O)O[C@@H]4C)c3nc-2c(C(=O)N[C@@H]2C(=O)N[C@H](C(C)C)C(=O)N3CCC[C@H]3C(=O)N(C)CC(=O)N(C)[C@@H](C(C)C)C(=O)O[C@@H]2C)c/c1=N/Cc1cccc(Oc2ccccc2)c1`, the “Delta Tm” value is reported as 5.3.
